Shown are actives, neighbours in structure and some others; about 10% of the full set was active somewhere.
Diaphorase act = activates diaphorase or chemically reduces, flagging diaphorase assay artifacts. Diaphorase/resazurin coupled assay, resorufin fluorescence, 16 min; hits give high values; 1 = vehicle wells, 0 = NADH-free wells. hit rate 0.005% among 190,000. AID 1229. activation factor at 20 µM;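 active = diaphorase activity raised at least twofold by the compound at 20 µM; inactive = activation factor below 2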
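Material: purified diaphorase enzyme from Clostridium kluyveri; Also added: 0.114 mM NADH and 0.1 mM resazurin, final amounts; Doses: single compound dose of 20 µM, 1% DMSO final; Times: 16 min enzyme reaction, ambient temperature; Detection: resorufin fluorescence, excitation 544 nm, emission 590 nm; Measure: increased resorufin signal from activators or reducing compounds.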
L major viab = Leishmania major promastigote growth inhibition; inhibition, % at 10 µM; hit rate 9% among 200,000; Leishmania major promastigotes, resazurin fluorescence viability; in the data active = inhibition above about 50%;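 also: promastigotes grown with compound for 44 hours at 28 °C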
WT yeast gro inh = growth inhibition of WT yeast, mitochondrial fusion screen; inhibition, % at 10 µM; AID 1362; mitochondrial fusion phenotypic screen, WT strain; hit rate 2.1% among 190,000; in the data active = inhibition above about 58%; tested in S. cerevisiae
PMI act satM6P = activators of human phosphomannose isomerase at near-saturating mannose 6-phosphate; activation factor at 20 µM; AID 1216; coupled PMI enzyme assay, resazurin fluorescence, 20 min; hits give high values; 1 = untreated enzyme, 0 = substrate-free blank; hit rate 0.34% among 190,000;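 active = activation factor of 2 or more at 20 µM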
Target sequence (P34949 whole entry, looked up): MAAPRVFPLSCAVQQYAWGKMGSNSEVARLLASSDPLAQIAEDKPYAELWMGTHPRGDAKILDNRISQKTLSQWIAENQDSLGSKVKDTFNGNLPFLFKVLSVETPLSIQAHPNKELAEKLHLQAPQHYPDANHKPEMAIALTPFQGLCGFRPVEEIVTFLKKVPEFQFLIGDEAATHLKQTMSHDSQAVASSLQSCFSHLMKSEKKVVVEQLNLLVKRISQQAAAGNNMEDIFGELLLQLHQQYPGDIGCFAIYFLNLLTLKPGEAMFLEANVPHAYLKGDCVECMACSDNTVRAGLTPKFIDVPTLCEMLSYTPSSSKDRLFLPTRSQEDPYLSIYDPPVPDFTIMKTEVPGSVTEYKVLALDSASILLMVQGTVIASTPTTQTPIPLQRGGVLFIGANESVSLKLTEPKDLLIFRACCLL
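Test system: human phosphomannose isomerase with PGI, G6PDH, diaphorase coupling enzymes; Amount: PMI at 15 ng/mL final; Reagent: Mannose-6-phosphate 1.0 mM (near-saturating) plus 0.22 mM NADP+; Timing: 20 min, room temperature; Technique: resorufin fluorescence at Ex 544/Em 590 nm; Dosing: 20 µM single dose.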
PMI activator = increases human mannose-6-phosphate isomerase activity; P34949; purified human PMI, coupled resazurin fluorescence, 20 min; hits give high values; 1 = vehicle control, 0 substrate-free wells; activation factor at 20 µM; hit rate 0.005% among 190,000; AID 1214;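 active = activation factor of 2 or more at 20 µM, relative to plate controls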
Active calls of the source: *; . = no result shown.

SMILES	Diaphorase act	L major viab	WT yeast gro inh	PMI act satM6P	PMI activator
OCCCN1CCN(CCCOc2ccccc2-c2ccccc2)CC1	0.9	92.7*	11.6	1.2	1.2
CC(C)NC(=O)C1CCN(C2CCN(C(=O)c3scc4c3CCCC4)CC2)CC1	1	52.4*	10.0	1	1
CCc1ccc(NC(=O)N(C2CCC(C)CC2)C2CCN(C(C)=O)CC2)cc1 (centres undefined)	1.1	31.7	-4.0	1	1
CCn1cc(C(=O)O)c(=O)c2cc(OC)ccc21	0.9	-8.2	-11.6	0.8	0.8
O=C(COC(=O)CC12CC3CC(CC(C3)C1)C2)Nc1cccnc1Cl	0.9	6.5	32.6	0.9	0.9
C/C(=N/NS(=O)(=O)c1ccc(C)cc1)c1cccc(NC(=O)c2cccc(Cl)c2)c1	0.7	9.4	16.3	0.8	0.8
COc1ccc(NC(=O)COc2ccc(/C=N/NC(=O)c3cccnc3)cc2OC)cc1	0.9	55.3*	-15.8	0.9	0.9
COc1cccc(COc2cc3ccccc3nc2C)c1	0.9	3.6	13.7	1	1
CCc1nnc(N/N=C/c2ccccc2Cl)n1N	0.9	-3.4	-17.2	0.9	1
Nc1nc(-c2ccc3c(c2)CCCC3)cs1	1.1	7.3	81.3*	1.2	1.1
Cn1c(/C=N/Nc2nc3ccccc3[nH]2)nc2ccccc21	1.2	100.5*	63.5	1	1.1
COc1cccc(C(=O)C2CCCN(C/C=C/c3ccccc3OC)C2)c1 (centres undefined)	0.9	20.3	41.5	1	0.9
Cc1cccc(Cn2c(=O)n(-c3ccc(CC(=O)NCc4ccco4)cc3)c(=O)c3sccc32)c1	1.1	63.4*	-3.8	1	1.1
Cc1ccc(C(=O)N2CCN(Cc3ccc4c(c3)OCO4)CC2)o1	0.9	5.2	1.3	0.9	1
Brc1ccc2c(c1)C(c1ccc(N3CCOCC3)cc1)=NNC(c1cccs1)=N2	0.8	78.2*	13.2	0.8	0.8
CCOC(=O)N1CCC(N2Cc3cccc(C(=O)Nc4ccc(F)cc4)c3C2=O)CC1	1	-5.1	7.5	1	1
N#C/C(=C\c1cn(Cc2ccccc2F)c2ccccc12)C(=O)NCc1ccco1	0.8	38.8	-11.9	1.1	1
Cc1c(C(=O)N2CCCCC2)nn(-c2ccc(Cl)cc2)c(=O)c1C#N	0.9	6.3	-21.7	0.7	1
CCC(C)(C)NC(=O)C(c1ccccc1)N(Cc1cccs1)C(=O)Cn1nnc2ccccc21 (centres undefined)	.	67.7*	.	.	.
OCCNCCOc1ccccc1F	0.8	-6.4	7.4	1	0.9
COc1ccc(/C=C2\CCCC(C(=O)C(F)(F)F)=C2O)cc1	1.1	15.2	19.3	1.4	1.3
Cc1cc2nc(CCN(Cc3cccnc3)C(=S)Nc3ccccc3)[nH]c2cc1C	1	90.6*	9.7	0.9	0.9
O=c1c(C(c2ccccc2)c2c(O)sc3ccccc3c2=O)c(O)sc2ccccc12	0.8	-5.9	-11.5	0.9	1
CCOc1ccc(-c2c(=O)n(OCc3ccccc3Br)c3ccccc3[n+]2[O-])c(OCC)c1	0.8	-10.1	11.8	0.8	0.9
O=[N+]([O-])c1cc(Cl)ccc1N1CCN(c2cccc(C(F)(F)F)c2)CC1	0.9	-3.9	28.8	0.9	0.9
SMILES	Diaphorase act	L major viab	WT yeast gro inh	PMI act satM6P	PMI activator
COc1ccc(C2CC(c3ccccc3)=NN2C(=O)c2cccs2)cc1 (centres undefined)	0.8	-1.5	77.8*	0.9	0.9
O=[N+]([O-])CC(=Nc1ccc(Cl)cc1)N/N=C\c1oc(O)c2ccccc12	0.8	-6.8	3.1	1.5	1.2
CCN(Cc1ccccc1)c1ccc(/C=N/N=C(N)N)cc1	1.2	100.4*	-24.1	1.1	1
Cc1ccc(-c2csc(NC(=O)CCNC(=O)c3ccccc3Cl)n2)cc1	0.8	83.7*	38.6	0.9	0.9
Cc1ccc(Cn2ncc3c(N4CCN(c5ccccc5C)CC4)ncnc32)cc1	0.9	22.5	64.9*	0.9	0.8
COc1ccc2cc3cc(C(=O)NCCc4ccc(OC)c(OC)c4)oc3nc2c1	1.1	29.4	14.6	1	1
Cn1cccc1Cc1nnc(SCC(=O)Nc2cccc(Cl)c2)n1-c1ccc(F)cc1	0.7	61.8*	3.2	0.8	0.8
N#CC1=C(N)NC(SCc2ccc(Br)cc2)=C(C#N)C12CCCCC2	0.8	98.1*	66.6*	0.9	0.9
COC(=O)c1ccccc1NC(=O)CN1CCC(n2nnc3cc(C(F)(F)F)ccc32)CC1	0.9	14.8	9.6	1	0.9
Cc1ccc(OCCCCn2ccnc2C)c(C)c1	0.9	89.4*	22.7	1.1	1
CC(C)NC(=O)c1ccc2c(=O)n(C3CCCC3)c(=S)[nH]c2c1	0.9	1.0	-17.7	1	1
CCOC(=O)c1c(NC(=O)CN2C(=O)NC(C)(c3ccccc3)C2=O)sc(C)c1C (centres undefined)	0.8	70.0*	24.4	0.9	0.9
O=C(N/N=C/c1sc2ccccc2c1O)c1cccc2ccccc12	0.8	86.4*	8.3	0.8	0.9
CCc1cccc(CC)c1NC(=O)CO/N=C(\C)c1cccs1	0.9	4.8	16.9	1	0.9
CCC(C)NC(=S)Nc1ccc2nc(N3CCN(CC)CC3)cc(C)c2c1 (centres undefined)	1	94.2*	-16.0	1	1
Cc1sc2cc3c(c(C(=O)c4ccccc4)[n+]2c1C)-c1cccc2cccc-3c12	1	100.5*	69.6*	1	1
CCOC(=O)C1CCN(C(=O)Cc2ccc(OC)c(OC)c2)CC1	1	-1.0	72.3*	0.9	0.9
Cc1nn(C2CCS(=O)(=O)C2)c(Cl)c1/C=C/C(=O)OCC(=O)Nc1ccccc1OC(F)F (centres undefined)	0.9	50.9*	-4.7	1.1	1.1
Cc1ccccc1NC(=O)N(CCc1nc2ccccc2[nH]1)Cc1ccccc1	0.9	57.8*	5.1	1	1.1
Cc1ccc2cc3cc(C(=O)NCCN4CCOCC4)oc3nc2c1	1	70.5*	1.6	1	0.9
C=CCn1cc(/C=N/Nc2nc3ccccc3[nH]2)c2ccccc21	1	100.5*	65.1	0.9	0.8
Cc1nn(CC(=O)Nc2ccc(S(=O)(=O)N(C)C)cc2)c(C)c1[N+](=O)[O-]	0.9	0.3	-7.5	1.1	1
Cc1nc(NC(C)C)c2cnn(CCc3ccccc3)c2n1	0.8	15.6	1.9	1	1
Cc1ccc(C(=O)N/C(=C/c2ccc(-c3cc(C(F)(F)F)ccc3Cl)o2)C(=O)NCc2cccnc2)cc1	0.8	29.6	-11.6	0.9	0.8
O=C(CN1CCN(Cc2ccccc2)CC1)N=Nc1c(O)[nH]c2ccccc12	0.8	96.2*	-10.3	1	0.8
